Data as given in ChEMBL document CHEMBL3526062, “Role of human UDP-glucuronosyltransferases in the biotransformation of the triazoloacridinone and imidazoacridinone antitumor agents C-1305 and C-1311: highly selective substrates for UGT1A10” (Drug Metab Dispos, 2012).

What was measured:
[1] = target: T1, UDP-glucuronosyltransferase 1A10 (Homo sapiens, UniProt Q9HAW8); experiment: Activity of human recombinant UGT1A10 expressed in baculovirus-infected Sf9 cells assessed as glucuronidation activity per mg of protein at 100 to 200 uM after 60 mins in presence of 3 mM UDP-GlcUA; format: ADME; details: sf9, 1 h
T1 sequence (Q9HAW8 whole entry): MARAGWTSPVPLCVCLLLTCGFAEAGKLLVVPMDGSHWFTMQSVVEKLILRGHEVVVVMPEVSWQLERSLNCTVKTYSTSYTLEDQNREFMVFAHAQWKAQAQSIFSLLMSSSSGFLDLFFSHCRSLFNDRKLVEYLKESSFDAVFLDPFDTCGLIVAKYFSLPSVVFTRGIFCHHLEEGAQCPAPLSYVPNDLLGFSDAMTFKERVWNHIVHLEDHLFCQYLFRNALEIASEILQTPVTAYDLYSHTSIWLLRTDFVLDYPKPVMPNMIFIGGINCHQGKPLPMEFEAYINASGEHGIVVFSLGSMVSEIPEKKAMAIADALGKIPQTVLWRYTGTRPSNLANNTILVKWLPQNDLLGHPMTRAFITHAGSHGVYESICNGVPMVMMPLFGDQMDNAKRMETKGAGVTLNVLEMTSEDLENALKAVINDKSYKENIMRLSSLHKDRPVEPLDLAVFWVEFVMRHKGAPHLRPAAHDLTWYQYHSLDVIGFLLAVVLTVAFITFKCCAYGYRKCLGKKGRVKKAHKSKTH
Procedure, shortened: (§1)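 Screening: 5 μg recombinant UGT protein (His-tag levels normalized) in Tris-HCl pH 7.4, 5 mM MgCl2, 5 mM saccharolactone, 2% DMSO to permeabilize membranes. Substrate at 100 or 200 μM, added in water. Started with 3 mM UDP-GlcUA, 60 min at 37°C, stopped with ethanol, then centrifuged. Glucuronide quantified by reversed-phase C18 HPLC against the substrate response; triplicates.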

[2] = test system: Liver microsome; experiment: Drug metabolism in human liver microsomes assessed as glucuronidation activity at 0.2 mM for 60 mins by ESI-MS analysis in presence of 3 mM UDP-GlcUA; format: ADME; details: 1 h, 200 µM
Procedure, shortened: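 Single-donor liver or intestinal microsomes (20 μg total protein) incubated with 0.2 mM substrate and 3 mM UDP-GlcUA for 60 min at 37°C in Tris-HCl pH 7.4, MgCl2, saccharolactone, 2% DMSO. Ethanol stop, centrifuged, HPLC analysis; triplicates.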

[3] = Drug metabolism in human intestinal microsomes assessed as glucuronidation after 60 mins by Michaelis-Menten equation in presence of 3 mM UDP-GlcUA; format: ADME, Intestine, Microsome
Procedure, shortened: (§2)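 Recombinant UGT membrane protein (5 μg; His-tagged UGT1A levels normalized by anti-His Western blot) or single-donor microsomes (20 μg) incubated with substrate 5–1000 μM and 3 mM UDP-GlcUA in […] pH 7.4, 5 mM MgCl2, 5 mM saccharolactone, 2% DMSO, 60 min, 37°C. Ethanol stop, centrifuged, HPLC-UV. Initial velocities fitted to Michaelis-Menten, Hill or substrate-inhibition models; three determinations.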

[4] = Drug metabolism in human intestinal microsomes assessed as ratio of Vmax to Km for glucuronidation per mg of protein after 60 mins by Michaelis-Menten equation in presence of 3 mM UDP-GlcUA; format: ADME, Intestine, Microsome; details: 1 h; procedure, shortened: as §2
[5] = test system: Liver microsome; experiment: Drug metabolism in human liver microsomes assessed as glucuronidation per mg of protein after 60 mins by Michaelis-Menten equation in presence of 3 mM UDP-GlcUA; format: ADME; details: 1 h; procedure, shortened: as §2
[6] = test system: Liver microsome; experiment: Drug metabolism in human liver microsomes assessed as ratio of Vmax to Km for glucuronidation per mg of protein after 60 mins by Michaelis-Menten equation in presence of 3 mM UDP-GlcUA; format: ADME; details: 1 h; procedure, shortened: as §2
[7] = Drug metabolism in human stomach microsomes assessed as glucuronidation activity at 0.1 mM for 60 mins in presence of 3 mM UDP-GlcUA; format: ADME; details: 1 h, 100 µM
Procedure, shortened: (§3)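 Microsomes from single donors (20 μg protein) incubated with 0.1 mM substrate and 3 mM UDP-GlcUA for 60 min at 37°C in Tris-HCl pH 7.4 buffer with 5 mM MgCl2, 5 mM saccharolactone and 2% DMSO. Glucuronide measured by HPLC; donor data summarized as box-and-whisker plots.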

[8] = target: T2, UDP-glucuronosyltransferase 1A8 (Homo sapiens, UniProt Q9HAW9); experiment: Activity of human recombinant UGT1A8 expressed in baculovirus-infected Sf9 cells assessed as glucuronidation activity per mg of protein at 100 to 200 uM after 60 mins in presence of 3 mM UDP-GlcUA; format: ADME; details: sf9, 1 h; procedure, shortened: as §1
T2 sequence (Q9HAW9 whole entry): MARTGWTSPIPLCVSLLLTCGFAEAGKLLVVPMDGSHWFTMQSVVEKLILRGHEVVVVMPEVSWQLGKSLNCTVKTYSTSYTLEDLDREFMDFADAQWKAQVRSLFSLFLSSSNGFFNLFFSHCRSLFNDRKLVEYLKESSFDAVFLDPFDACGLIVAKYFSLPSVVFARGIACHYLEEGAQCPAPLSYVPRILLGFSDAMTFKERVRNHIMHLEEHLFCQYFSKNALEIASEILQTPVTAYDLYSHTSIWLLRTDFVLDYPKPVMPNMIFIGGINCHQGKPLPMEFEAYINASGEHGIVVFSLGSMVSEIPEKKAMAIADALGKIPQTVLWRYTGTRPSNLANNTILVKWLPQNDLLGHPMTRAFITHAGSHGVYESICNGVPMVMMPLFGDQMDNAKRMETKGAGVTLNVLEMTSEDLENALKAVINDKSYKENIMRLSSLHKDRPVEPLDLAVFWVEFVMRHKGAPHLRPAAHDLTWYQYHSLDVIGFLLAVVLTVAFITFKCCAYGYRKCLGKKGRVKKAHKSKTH

[9] = Drug metabolism in human duodenum microsomes assessed as glucuronidation activity at 0.1 mM for 60 mins in presence of 3 mM UDP-GlcUA; format: ADME, microsome; details: 1 h, 100 µM; procedure, shortened: as §3
[10] = Drug metabolism in human jejunum microsomes assessed as glucuronidation activity at 0.1 mM for 60 mins in presence of 3 mM UDP-GlcUA; format: ADME; details: 1 h, 100 µM; procedure, shortened: as §3
[11] = Drug metabolism in human small intestine microsomes assessed as glucuronidation activity at 0.1 mM for 60 mins in presence of 3 mM UDP-GlcUA; format: ADME; details: 1 h, 100 µM; procedure, shortened: as §3
[12] = Drug metabolism in human ileum microsomes assessed as glucuronidation activity at 0.1 mM for 60 mins in presence of 3 mM UDP-GlcUA; format: ADME; details: 1 h, 100 µM; procedure, shortened: as §3

Row | Compound | Drug metabolism [1] | Drug metabolism [2] | Km at 1 h [3] | Vmax/Km [4] | Vmax [5] | Vmax/Km [6] | Drug metabolism [7] | Drug metabolism [8] | Drug metabolism [9] | Drug metabolism [10] | Drug metabolism [11] | Drug metabolism [12]
1 | CN(C)CCCNc1ccc2nnn3c4ccc(O)cc4c(=O)c1c23 | > 0.5 nmol/min/mg | metabolite_detected | 76.9 µM | 5.4 µL/min | 0.386 nmol/min/mg | 5.4 µL/min | metabolite_detected | 0.2 nmol/min/mg | metabolite_detected | metabolite_detected | metabolite_detected | metabolite_detected
2 | CCN(CC)CCNc1ccc2ncn3c4ccc(O)cc4c(=O)c1c23 [C-1311] | > 0.5 nmol/min/mg | metabolite_detected | 159 µM | 5.2 µL/min | 0.156 nmol/min/mg | 4 µL/min | metabolite_detected | 0.2 nmol/min/mg | metabolite_detected | metabolite_detected | metabolite_detected | metabolite_detected
